High-throughput results as filed in PubChem BioAssay.
Sampled rows, rich in hits. Any-hit rate of the full collection: about 1.9%.
LEDGF integ inh: blocks HIV-1 LEDGF/p75-dependent DNA integration; TR-FRET IN-LEDGF/p75 DNA integration, Eu/Cy5; 370,000 compounds, 0.64% hits; inhibition, % at 3.7 µM;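 active = inhibition above the screen-wide mean plus 3 SD, cut at about 13% in these data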;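 note: signal is the Cy5 over europium emission ratio at 671 and 618 nm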
CASP6 VEID inh: caspase-6 (human) enzyme inhibition; P55212; purified caspase-6, Z-VEID-R110 cleavage fluorescence; inhibition, % at 12.5 µM; 350,000 compounds, 0.53% hits;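 active = mean inhibition across replicates at least about 35%, with every replicate also reaching that limit, limit read from the data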
Target sequence (P55212 24-179 limits assumed): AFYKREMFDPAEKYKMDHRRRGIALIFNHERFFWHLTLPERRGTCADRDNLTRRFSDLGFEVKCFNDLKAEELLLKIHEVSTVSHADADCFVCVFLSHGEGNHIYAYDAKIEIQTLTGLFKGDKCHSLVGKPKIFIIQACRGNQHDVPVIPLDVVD
Target sequence (P55212 194-293 limits assumed): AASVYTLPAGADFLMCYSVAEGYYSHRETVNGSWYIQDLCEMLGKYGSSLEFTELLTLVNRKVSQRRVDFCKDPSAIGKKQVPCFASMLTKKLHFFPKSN
UHRF1 binding: blocks human UHRF1 binding to methylated DNA; Q96T88; UHRF1 binding to methylated oligo, TR-FRET; inhibition, % at 4.4 µM; 370,000 compounds, 0.75% hits; AID 687016; in the data active = inhibition above about 21%;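 note: UHRF1 SRA domain binding a hemimethylated CpG hairpin DNA probe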
NSD2 HMT inh: NSD2 (human) methyltransferase inhibition; 310,000 compounds, 0.54% hits; O96028; NSD2 peptide methylation, AlphaScreen, 120 min; AID 743445; inhibition, % at 12.5 µM; in the data active = inhibition above about 50%
MBD2 DNA inh: blocks human MBD2 binding to methylated DNA. inhibition, % at 4.4 µM. AID 686964. Q9UBB5. 370,000 compounds, 0.31% hits. TR-FRET, MBD2 binding to methylated oligonucleotide; in the data active = inhibition above about 13%
TDP2 absorb: TDP2 (human) inhibition, absorbance primary screen. recombinant TDP2, T5PNP hydrolysis, p-nitrophenol absorbance 415 nm. inhibition, % at 12.8 µM. 370,000 compounds, 0.34% hits. AID 720702;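 active = inhibition above the mean of all tested compounds plus 3 SD, set per campaign, cut at about 25% in these data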
Target sequence (O95551 whole entry, looked up): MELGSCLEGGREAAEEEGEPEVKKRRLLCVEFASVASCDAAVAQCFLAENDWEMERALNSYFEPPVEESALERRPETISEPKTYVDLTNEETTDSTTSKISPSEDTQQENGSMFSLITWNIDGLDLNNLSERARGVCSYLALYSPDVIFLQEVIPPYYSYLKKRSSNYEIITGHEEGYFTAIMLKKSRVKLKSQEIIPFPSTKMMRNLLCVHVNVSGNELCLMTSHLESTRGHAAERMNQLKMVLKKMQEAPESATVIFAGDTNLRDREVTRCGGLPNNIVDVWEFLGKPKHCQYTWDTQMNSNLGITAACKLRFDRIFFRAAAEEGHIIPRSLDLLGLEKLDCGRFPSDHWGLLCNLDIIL
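Test system: human TDP2 enzyme; Input: 120 nM TDP2 per well; Buffer or medium: Mg2+-containing Tris-HCl buffer, pH 7.5; Reagent: 5 mM T5PNP; Dosing: 12.8 µM single point, 1% DMSO; Incubation: reaction 2 h, 37 °C; Detection: p-Nitrophenol epi absorbance; Read-out: % inhibition relative to enzyme-containing and enzyme-free wells; Replicates: single well per compound.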
IN multimer up: HIV-1 integrase multimerization activation, counter-screen. shares compounds with LEDGF integ inh. TR-FRET HIV-1 integrase multimerization, biochemical. activation, % at 7.7 µM. 2,000 compounds, 17% hits. AID 1053131; in the data active = activation above about 8.9%
TRFRET interf: optically interferes with TR-FRET readout in LEDGF counter-screen | shares compounds with LEDGF integ inh | TR-FRET optical interference counterscreen, HIV-1 IN multimerization | inhibition, % at 7.7 µM | 2,000 tested, under 10 active | AID 1053135;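 active = inhibition above the mean over all tested compounds plus 3 SD, which no compound reached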
IN-LEDGF confirm: LEDGF/p75-dependent HIV-1 integration inhibition, confirmation | shares compounds with LEDGF integ inh | TR-FRET LEDGF/p75-dependent HIV-1 integration, biochemical | inhibition, % at 3.7 µM | 2,000 compounds, 36% hits; in the data active = inhibition above about 14%
Hits are given with their value; 0 = inactive; - = no result given.

SMILES	LEDGF integ inh	CASP6 VEID inh	UHRF1 binding	NSD2 HMT inh	MBD2 DNA inh	TDP2 absorb	IN multimer up	TRFRET interf	IN-LEDGF confirm
N#Cc1c(-c2ccncc2)c2c([nH]c1=O)-c1ccccc1OC2	0	0	0	0	0	0	-	-	-
COc1ccc(C(=O)c2ccc3oc(-c4ccc(OC)cc4)c(C#CCCO)c3c2)cc1	0	0	0	-	0	0	-	-	-
COc1ccc(CNc2ccc(N3CCN(C(C)=O)CC3)cc2)cc1OC	15	0	0	-	0	0	0	0	0
O=C1NC2(CCCCCC2)C(=O)N1Cc1ccccc1Cl	27.9	0	0	0	0	0	0	0	0
C/C=C/c1ccc([C@H]2[C@@H](C#N)N(C(=O)CN3CCOCC3)[C@H]2CO)cc1	-	0	-	-	-	-	-	-	-
O=[N+]([O-])c1cc2oc3c(c2c(C=NCc2ccccc2)c1O)CCCC3	25.3	-	0	0	0	0	0	0	70.7
CC1(OC(=O)CCc2ccccc2)C(=O)C=C2C=C(c3ccc(C#N)cc3)N(C3CCCCC3)C=C2C1=O (configuration not stated)	0	-	0	-	0	0	-	-	-
CC1(C)OC(=O)C(=Cc2ccc(-c3ccc(Cl)c(C(=O)O)c3)o2)C(=O)O1	15	58	35	-	0	0	15	0	20
CC(C)C(=O)Nc1ccc2c(c1)nc(CCN1CCN(C)CC1)n2C	13	0	0	0	0	0	0	0	0
COC(=O)c1ccccc1NCc1cc(=O)oc2cc(O)c(O)cc12	20.9	0	0	0	0	0	0	0	33.7
CO[C@@]12[C@@H]3N[C@@H]3CN1C1=C(C(=O)C(N)=C(C)C1=O)[C@@H]2COC(N)=O	15.3	0	0	0	0	0	0	0	0
O=[N+]([O-])c1ccccc1-c1ccc(C(=S)N2CCCCC2)o1	0	0	0	0	0	0	-	-	-
CNC[C@H]1Oc2c(NC(=O)C3CCCCC3)cccc2C(=O)N([C@H](C)CO)C[C@H]1C	-	0	-	-	-	-	-	-	-
O=c1[nH]c(-c2ccccc2)nn1-c1ccc(Br)cc1Br	26.1	0	0	0	0	0	0	0	0
COC(=O)CSc1ncnc2c(C)csc12	45.0	0	0	0	0	0	0	0	0
CO[C@H]1CN(C)C(=O)c2cc(NC(C)=O)ccc2OC[C@@H](C)N(C(=O)c2ccccn2)C[C@H]1C	-	0	-	-	-	-	-	-	-
CC1CCN(C(=O)CCNS(=O)(=O)c2ccc(Br)cc2)CC1	45.4	0	0	0	0	0	0	0	0
N#Cc1nc(-c2ccccc2F)oc1NCc1ccccc1	14.2	0	0	-	0	0	0	0	0
CO[C@H]1CC[C@@H]2CCN(C)C(=O)CCCN(C)C(=O)c3cccc(C#N)c3OC[C@H]1O2	-	0	-	-	-	-	-	-	-
Cc1c(NC(=O)c2cccc(NC(=O)Cc3ccc(F)cc3)c2)c(=O)n(-c2ccccc2)n1C	18.9	0	0	0	0	0	0	0	0
NC(=O)CC1Nc2cccc3cccc(c23)NC1=O (configuration not stated)	18.7	-	0	0	0	0	35.3	0	31.5
O=C(Nc1ccc2nc3n(c(=O)c2c1)CCCCC3)c1cc([N+](=O)[O-])ccc1F	0	0	0	-	0	0	-	-	-
CC(C)CN=Cc1c(O)c([N+](=O)[O-])cc2oc3c(c12)CCCC3	49.0	-	0	0	0	0	0	0	65.7
C[C@H](NC(=O)C[C@H]1C[C@@H]2c3cc(NC(=O)CN(C)C)ccc3O[C@@H]2[C@H](CO)O1)c1ccccc1	-	0	-	-	-	-	-	-	-
C/C(=N\NC(=O)Cc1cccn1C)c1ccco1	0	0	0	0	0	0	-	-	-
SMILES	LEDGF integ inh	CASP6 VEID inh	UHRF1 binding	NSD2 HMT inh	MBD2 DNA inh	TDP2 absorb	IN multimer up	TRFRET interf	IN-LEDGF confirm
N#CCCN(C(=O)CN1C(=O)NC2(CCCC2)C1=O)c1ccccc1F	0	-	0	0	0	0	-	-	-
O=C(CSc1n[nH]c(-c2ccco2)n1)Nc1ccc(Br)cc1	0	0	0	0	0	0	-	-	-
O=C(CN(C(=O)c1csnn1)c1ccc2c(c1)OCCO2)NCc1ccccc1	25.8	0	0	0	0	0	0	0	0
NC(c1csc(Nc2ccc(C(F)(F)F)cn2)n1)C1CCCCC1 (configuration not stated)	17.9	0	0	0	0	0	0	0	0
CCNC(=S)N(Cc1ccccc1)Cc1nc2ccccc2c(=O)[nH]1	69.6	0	0	0	0	0	0	0	0
Cc1cc(C=O)c(C)n1-c1cccc(C(=O)O)c1	0	0	0	0	0	0	-	-	-
C[C@@H]1CN([C@@H](C)CO)C(=O)Cc2cc(NC(=O)C3CC3)ccc2O[C@@H]1CN(C)S(=O)(=O)c1ccc(F)cc1	-	0	-	-	-	-	-	-	-
CC(=O)N1CCN(c2ccc(NCc3ccc(C)s3)cc2)CC1	15	0	0	-	0	0	0	0	0
CO[C@H]1CN(C)C(=O)c2cc(NC(C)=O)ccc2OC[C@H](C)N(Cc2cc(F)ccc2F)C[C@H]1C	-	0	-	-	-	-	-	-	-
CCOC(=O)C1CCCN(C(=O)c2ccc(Cl)cc2)C1 (configuration not stated)	0	-	0	0	0	0	-	-	-
CC1(OC(=O)CCc2ccccc2)C(=O)C=C2C=C3CCCN3C=C2C1=O (configuration not stated)	20	0	0	-	0	0	0	0	23
CCNC(=O)C[C@@H]1CC[C@H]2[C@H](COc3ccc(NC(=O)c4ccc(C(F)(F)F)cc4)cc3C(=O)N2C)O1	-	0	-	-	-	-	-	-	-
CC(C)[C@@H]1Cc2[nH]n(C)c(=O)c2[C@H](c2ccc(F)cc2)O1	87.2	0	0	-	0	0	0	0	0
CC1(C)CC(=O)C2=C(C1)Oc1ncn(CCCn3ccnc3)c(=N)c1C2c1ccccc1 (configuration not stated)	88.4	-	0	0	0	0	0	0	0
Clc1cccc(-c2ccc(C=Nc3ccc(N4CCOCC4)cc3)o2)c1Cl	23.9	0	0	0	0	0	0	0	0
CC(C)(C)C(=O)/C=C/Nc1ccccc1O	15.2	-	0	-	0	0	0	0	0
CO[C@H]1CN(C)C(=O)c2ccc(NC(=O)C3CC3)cc2OC[C@H](C)N(CC2CCOCC2)C[C@H]1C	-	0	-	-	-	-	-	-	-
CC1(C)CC(=O)C(C(C2=C(O)CC(C)(C)CC2=O)c2ccc([N+](=O)[O-])cc2)C(=O)C1 (configuration not stated)	39.6	0	0	0	0	0	0	0	0
CO[C@H]1CN(C)C(=O)c2cc(NC(=O)Nc3ccccc3F)ccc2OC[C@H](C)N(CC2CC2)C[C@H]1C	-	0	-	-	-	-	-	-	-
Cc1nc(CNS(=O)(=O)c2cccc(F)c2)cs1	0	-	0	0	0	0	-	-	-
CCCC#Cc1ccc([C@H]2[C@@H](CO)N3C(=O)CN(C(=O)c4ccc(F)cc4)C[C@H]23)cc1	-	0	-	-	-	-	-	-	-
